# From ChEMBL document CHEMBL3734652, “Pyrrolo[3,4-c]pyridine-1,3(2H)-diones: A Novel Antimycobacterial Class Targeting Mycobacterial Respiration” (J Med Chem, 2015)
# How the values were obtained:
# [1] = tested on: Mycobacterium tuberculosis; assay: Antimicrobial activity against Mycobacterium tuberculosis H37RvMA under GAST/Fe medium assessed as growth inhibition after 14 days by alamar blue assay; format: functional; details: 336 h
# In short: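 Broth microdilution in GAST/Fe medium against fully virulent Mtb H37RvMa or its derived strains (cytochrome bd oxidase deletion ΔcydKO; qcrB Ala317Thr point mutant). Plates were incubated 14 days, growth was read by Alamar Blue, and MIC90 was taken as the potency value.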
# [2] = Metabolic stability in mouse liver microsomes assessed as residual compound at 0.1 uM after 30 mins by LC-MS/MS method in presence or absence of NADPH; format: ADME; details: read-out: Stability
# Plasma [3] = assay: Drug metabolism in C57/BL6 mouse plasma assessed as formation of 7-Amino-2-benzyl-4-methyl-1,3-dioxo-2,3-dihydro-1H-pyrrolo-[3,4-c]pyridine-6-carboxylic Acid by LC-MS analysis in absence of NADPH; format: ADME, cell-free
# Vero = assay: Cytotoxicity against African green monkey Vero cells assessed as cell viability by MTT assay; format: cell-based; details: Chlorocebus sabaeus
# In short: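 VERO kidney epithelial cells from African green monkey were exposed to compounds at concentrations up to 100 μM, and IC₅₀ was reported.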
# [4] = tested on: Mycobacterium tuberculosis; assay: Antimicrobial activity against clinical isolates of Mycobacterium tuberculosis SAWC 3385 Cas1/Delhi under 7H9 medium assessed as growth inhibition after 14 days by alamar blue assay; format: functional; details: 336 h
# [5] = tested on: Mycobacterium tuberculosis; assay: Antimicrobial activity against clinical isolates of Mycobacterium tuberculosis SAWC 3906 Atyp-beijing under 7H9 medium assessed as growth inhibition after 14 days by alamar blue assay; format: functional; details: 336 h
# [6] = tested on: Mycobacterium tuberculosis; assay: Antimicrobial activity against GFP expressing recombinant Mycobacterium tuberculosis H37RvMA under 7H9 medium assessed as growth inhibition after 14 days by broth microdilution method; format: functional; details: 336 h
# [7] = Metabolic stability in rat liver microsomes assessed as residual compound at 0.1 uM after 30 mins by LC-MS/MS method in presence or absence of NADPH; format: ADME; details: read-out: Stability
# [8] = Metabolic stability in human liver microsomes assessed as residual compound at 0.1 uM after 30 mins by LC-MS/MS method in presence or absence of NADPH; format: ADME; details: read-out: Stability
# [9] = Kinetic solubility in FaSSIF at pH 6.5 after 2 hours at 25 degC by shake flask method; format: physicochemical; details: read-out: Kinetic_solubility
# Liver [10] = assay: Drug metabolism in BALB/c mouse liver microsomes assessed as formation of 7-Amino-2-benzyl-4-methyl-1,3-dioxo-2,3-dihydro-1H-pyrrolo-[3,4-c]pyridine-6-carboxylic Acid at 10 uM after 1 hr by LC-MS analysis in absence of NADPH; format: ADME
# [11] = tested on: Mycobacterium tuberculosis; assay: Antimicrobial activity against GFP expressing recombinant Mycobacterium tuberculosis H37RvMA under GAST/Fe medium assessed as growth inhibition after 14 days by broth microdilution method; format: functional; details: 336 h
# [12] = tested on: Mycobacterium tuberculosis; assay: Drug metabolism in supernatant of Mycobacterium tuberculosis assessed as formation of 7-Amino-2-benzyl-4-methyl-1,3-dioxo-2,3-dihydro-1H-pyrrolo-[3,4-c]pyridine-6-carboxylic Acid in absence of NADPH; format: ADME, organism-based
# [13] = tested on: Mycobacterium tuberculosis; assay: Antimicrobial activity against clinical isolates of Mycobacterium tuberculosis SAWC 2371 Haarlem under 7H9 medium assessed as growth inhibition after 14 days by alamar blue assay; format: functional; details: 336 h
# [14] = tested on: Mycobacterium tuberculosis; assay: Drug level in supernatant of Mycobacterium tuberculosis treated with Ethyl 7-Amino-2-benzyl-4-methyl-1,3-dioxo-2,3-dihydro-1Hpyrrolo[3,4-c]pyridine-6-carboxylate in absence of NADPH; format: ADME, organism-based
# Liver [15] = assay: Drug level in BALB/c mouse liver microsomes treated with 7-Amino-2-benzyl-4-methyl-6-(3-methyl-1,2,4-oxadiazol-5-yl)-1H-pyrrolo[3,4-c]pyridine-1,3(2H)-dione at 10 uM after 1 hr by LC-MS analysis; format: ADME
# CHO = assay: Cytotoxicity against CHO cells assessed as cell viability by MTT assay; format: cell-based; details: Cricetulus griseus
# Plasma [16] = assay: Drug metabolism in C57/BL6 mouse plasma treated with 7-Amino-2-benzyl-4-methyl-6-(3-methyl-1,2,4-oxadiazol-5-yl)-1H-pyrrolo[3,4-c]pyridine-1,3(2H)-dione by LC-MS analysis; format: ADME, cell-free
# Liver [17] = assay: Drug level in BALB/c mouse liver microsomes treated with ethyl 7-Amino-2-benzyl-4-methyl-1,3-dioxo-2,3-dihydro-1Hpyrrolo[3,4-c]pyridine-6-carboxylate at 10 uM after 1 hr by LC-MS analysis in absence of NADPH; format: ADME
# Plasma [18] = assay: Drug level in C57/BL6 mouse plasma treated with ethyl 7-Amino-2-benzyl-4-methyl-1,3-dioxo-2,3-dihydro-1Hpyrrolo[3,4-c]pyridine-6-carboxylate by LC-MS analysis in absence of NADPH; format: ADME, cell-free
Structure (SMILES),MIC90 [1],"remaining at 0.5 h, 0.1 µM [2]",Drug metabolism (Plasma [3]),IC50 (Vero),MIC90 [4],MIC90 [5],MIC90 [6],"remaining at 0.5 h, 0.1 µM [7]","remaining at 0.5 h, 0.1 µM [8]",solubility kinetic at 2 h [9],Drug metabolism (Liver [10]),MIC90 [11],Drug metabolism [12],MIC90 [13],Drug metabolism [14],Drug metabolism (Liver [15]),IC50 (CHO),Drug metabolism (Plasma [16]),Drug metabolism (Liver [17]),Drug metabolism (Plasma [18])
CCOC(=O)c1nc(C)c2c(c1N)C(=O)N(Cc1ccccc1)C2=O,< 0.156 µM,18%,metabolite_detected,> 100 µM,< 0.08 µM,< 0.08 µM,> 20 µM,19%,14%,< 5 µM,metabolite_detected,0.132 µM,metabolite_detected,< 0.08 µM,–,–,–,–,–,–
Cc1nc(C(=O)O)c(N)c2c1C(=O)N(Cc1ccccc1)C2=O,3.13 µM,79%,–,–,–,–,–,71%,64%,177 µM,–,–,–,–,metabolite_detected,metabolite_detected,> 100 µM,metabolite_detected,metabolite_detected,metabolite_detected
